The results in this text go back to PubChem BioAssay.

Each structure is given as a SMILES string. Unmarked numbers belong to inactive results. Records with an inconclusive call do not appear. Active and inactive are the calls of the source.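 Rule for the calls, unless noted: active = inhibition over a set limit, the all-compound mean plus 3 SD, in both replicate runs; inconclusive = over that limit in just one replicate run; inactive = at or under that limit in both runs.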

Test [1] is described as follows: S. cerevisiae growth inhibition in permissive medium (OD615), pilot counter-assay for S. cerevisiae lifespan shortening project, permissive growth control (AID 705;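 active = growth inhibition above 25% in both replicates, a cutoff set 3 SD above the mean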). Particulars: OD615, 24 h, at 10 µM, stronger effect = higher value. A digest of the protocol:
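System: S. cerevisiae with engineered DeaD lifespan system / Measured by: absorbance (optical density) at 615 nm / Read-out: reduction in yeast growth (OD615) / Times: 4 h cell pre-growth, 24 h exposure at 30 °C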

Test [2] is described as follows: S. cerevisiae growth inhibition in restrictive medium, OD615, pilot screen, restrictive growth control, yeast lifespan reduction project (AID 706;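 active = growth inhibition above a set limit, 3 SD over mean compound inhibition, in both replicates, cut at about 43% in these data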;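 note: modified DeaD lifespan yeast strain shifted to restrictive glucose medium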). As to conditions: OD615, 48 h, at 10 µM, stronger effect = higher value. The procedure, abridged: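 System: Engineered S. cerevisiae DeaD strain | Buffer or medium: Glucose-based CSMM-D restrictive medium | Schedule: 4 h pre-incubation, 48 h exposure at 30 °C | Technique: Optical density at 615 nm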

Test [3] is described as follows: doxorubicin toxicity protection in MRP-1 cells – H69AR cells, CellTiter-Glo, duplicate, MRP-1 activator project, pilot screen (AID 807;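 active = viability increase at or above a cutoff of the median across tested compounds plus 3 SD, cut at about 8.5% in these data, passing the limit was not always enough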;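 note: compound pretreatment 18-22 h then 72 h combined with doxorubicin; 0% = doxorubicin alone and 100% = vehicle without doxorubicin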). As to conditions: H69AR viability with doxorubicin, CellTiter-Glo luminescence; at 10 µM; stronger effect = higher value. A general note: ATP-based viability assays read luminescence as a measure of living cells.
Test [4] is described as follows: viability of HCT116 without oncogenic beta-catenin – human colon tumor cells, pilot screen (AID 823;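 active = cell viability at or below a set limit in both duplicate runs, the limit being the all-compound median minus 4 SD, cut at about 23% in these data, passing the limit was not always enough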;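 note: 0% = wells killed by 20 µM Hyamine and 100% = untreated DMSO cell wells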). As to conditions: HCT116 beta-catenin knockout viability, CellTiter-Glo, 60 h; at 10 µM; stronger effect = lower value.
Test [5] in a line: viability of PTEN-null HCT116 cells – cell-based, HCT116 clonal line, CellTiter-Glo, pilot screen (AID 824;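 active = viability at or below 27.92% in each of two runs, the all-compound median minus 4 SD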;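 note: 0% = 20 µM Hyamine control and 100% = vehicle cell control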). As to conditions: HCT116 PTEN-deleted viability, 60 h, at 10 µM, stronger effect = lower value.
Test [6] is described as follows: RAM pathway blockade in budding yeast – dse1pr::URA3 reporter, 5-FOA selection, pilot screen (AID 869).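 Note: 0% = DMSO wells with no growth and 100% = 10 µM 1-NA-PP1 with full growth; RAM network block rescues cells from 5-FOA so hits raise OD615 growth.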 As to conditions: S. cerevisiae dse1pr::URA3 5-FOA growth, OD615, 2 d; at 10 µM; stronger effect = higher value; strain carries analog-sensitive mutant Cbk1 kinase.
The nature of test [7]: RAM signaling pathway blockade in yeast – S. cerevisiae, Pdr1DBD-CYC8 efflux-inhibited sensitized strain, primary screen (AID 1298;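 active = RAM network inhibition above 8.4% in each of two replicates, 3 SD over the compound average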;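 note: 0% = DMSO untreated cells without growth and 100% = 10 µM 1-NA-PP1 full growth; higher means more yeast growth rescued from 5-FOA killing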). As to conditions: S. cerevisiae cbk1-as DSE1-URA3 strain, 5-FOA growth OD615, 2 d; at 50 µM; stronger effect = higher value.

Take `Oc1c(C(c2cccs2)N2CCN(c3ccccc3)CC2)sc2ncnn12` (centres undefined): the growth inhibition in test [1] is -13.2%; in test [2], -5.4%. In addition, the viability increase in test [3] is 12.3% (active). Besides, the values for the viability in test [4] and in test [5] were 90.9% and 89.5%, respectively. Besides, the inhibition (in general, the relative decrease from the control value, in per cent) in test [6] was 1.53%. Also, in test [7], the RAM network inhibition is 1.45%.
As to `COCCCNc1oc(-c2ccccc2F)nc1C#N`, the growth inhibition is -13.2% in test [1] and -15.9% in test [2]. Besides, in test [3], the viability increase is 2.02%. In addition, the viability (commonly a read-out of living cells in per cent, often relative to untreated cells) in test [4] was 105%; in test [5], 97.2%. In addition, the inhibition in test [6] is -0.74%. Further, the RAM network inhibition in test [7] was 0.89%.
`S=c1[nH]nc(-c2ccncc2)n1Cc1ccccc1`: the growth inhibition in test [1] was -4.1%; in test [2], -9.11%. The viability increase in test [3] is -1.9%. Further, the viability in test [4] is 100%; in test [5], 93.7%. Also, the inhibition in test [6] was 0.265%. The RAM network inhibition in test [7] is 1.95%.
Turning to `O=C(NCCC1=CCCCC1)C1CCCN(S(=O)(=O)c2cccc3cccnc23)C1` (centres undefined), the values for the growth inhibition in test [1] and in test [2] were -14.8% and -12.7%, respectively. For the same compound, in test [3], the viability increase is -1.42%. Also, the viability in test [4] is 89%; in test [5], 80.6%. For the same compound, in test [6], the inhibition was 2.14%. In addition, in test [7], the RAM network inhibition was 5.84%.
Turning to `O=C(Nc1ccccc1C1CC1)c1cccs1`, the growth inhibition is -10.4% in test [1] and -19.7% in test [2]. In addition, the viability increase in test [3] was 1.09%. Further, the viability in test [4] is 95%; in test [5], 96.9%. For the same compound, the inhibition in test [6] was 1.16%. In addition, the RAM network inhibition in test [7] is 0.36%.
Turning to `Cn1c(C(=O)N2CCN(Cc3ccc4c(c3)OCO4)CC2)cc2c(=O)n(C)c3ccccc3c21`, the growth inhibition was -1.14% in test [1] and 0.725% in test [2]. In addition, the viability increase in test [3] was -1.54%. The viability in test [4] was 67.9%; in test [5], 71.9%. In addition, the inhibition in test [6] is 3.29%. The RAM network inhibition in test [7] was 0.67%.
Take `COc1ccc(-c2nnc(NC(=O)c3ccccc3C)o2)cc1`: the growth inhibition in test [1] is -8.78%; in test [2], -11.7%. Besides, the viability increase in test [3] is -2.73%. The viability in test [4] was 27.6%; in test [5], 25.3% (active). In addition, the inhibition in test [6] is 1.86%. Besides, in test [7], the RAM network inhibition was 0.11%.
As for `COC(=O)CC1SC(=O)NC1=Nc1ccccc1` (centres undefined), the growth inhibition is -7.63% in test [1] and -0.1% in test [2]. Besides, in test [3], the viability increase is 0.96%. For the same compound, the viability is 106% in test [4] and 89.1% in test [5]. For the same compound, the inhibition in test [6] was 1.42%. In addition, in test [7], the RAM network inhibition was 4.94%.
For `O=C(Nc1ccccc1C(=O)N1CCOCC1)c1ccco1`, the growth inhibition in test [1] is -6.66%; in test [2], -11.1%. The viability increase in test [3] is -0.74%. Moreover, the viability was 101% in test [4] and 105% in test [5]. Moreover, in test [6], the inhibition is 0.27%. Besides, the RAM network inhibition in test [7] is 2.67%.
Consider `O=C1NCCCC1C(=O)N1CCN(C(=O)c2ccco2)CC1` (centres undefined), for which the growth inhibition is -3.22% in test [1] and -1.05% in test [2]. For the same compound, in test [3], the viability increase was -0.63%. The viability was 106% in test [4] and 98.6% in test [5]. Also, in test [6], the inhibition is -0.03%. In test [7], the RAM network inhibition was 0.31%.
With `CCOC(=O)c1c(C)oc2cc(Br)c(O)c(Br)c12`, the figures for the growth inhibition in test [1] and in test [2] were -19% and -14.6%, respectively. Besides, the viability increase in test [3] is -2.05%. Besides, the viability in test [4] is 93.6%; in test [5] it was 85.7%. Moreover, in test [6], the inhibition is 0.86%. Further, the RAM network inhibition in test [7] is 0.68%.
Consider `O=C(CN1C(=O)C2C3C=CC(C3)C2C1=O)Nc1ccc2nccnc2c1` (centres undefined), for which the growth inhibition was 7.15% in test [1] and -1.04% in test [2]. Besides, the viability increase in test [3] was -1.76%. Moreover, the figures for the viability in test [4] and in test [5] were 105% and 95.2%, respectively. The inhibition in test [6] is 2.29%. Also, the RAM network inhibition in test [7] was 0.31%.
For the compound `O=C(Nc1ccccc1C(=O)NC(Cc1c[nH]c2ccccc12)C(=O)O)c1ccco1` (centres undefined), the growth inhibition in test [1] is -11%; in test [2] it was -11.3%. In test [3], the viability increase is -2.96%. In addition, the results for the viability in test [4] and in test [5] were 102% and 97.1%, respectively. For the same compound, the inhibition in test [6] is 0.95%. Besides, the RAM network inhibition in test [7] was 2.94%.
Consider `Cc1cc(Nc2ncc(Cl)cc2Cl)n(-c2ccccn2)n1`, for which the growth inhibition in test [1] was -1.14%; in test [2], 3.23%. The viability increase in test [3] was -5.35%. The figures for the viability in test [4] and in test [5] were 89.3% and 76.5%, respectively. In test [6], the inhibition is 1.93%. Besides, the RAM network inhibition in test [7] is 4.08%.
Regarding `CCSc1nc2ccccc2n1S(=O)(=O)c1ccccc1`, the growth inhibition is -13.9% in test [1] and -20.8% in test [2]. For the same compound, in test [3], the viability increase is -0.8%. For the same compound, the viability in test [4] is 101%; in test [5], 100%. For the same compound, the inhibition in test [6] is 0.395%. In addition, the RAM network inhibition in test [7] is 1.37%.
For the compound `CCCCc1ccc(NC(=O)OC)cc1`, the growth inhibition in test [1] is 1.49%; in test [2], 10.8%. For the same compound, in test [3], the viability increase was 3.48%. In addition, the viability in test [4] was 104%; in test [5], 90.6%. Also, the inhibition in test [6] was 2.21%. In addition, the RAM network inhibition in test [7] is -2%.
For the compound `Cc1nnc(SCc2ccc(Cl)cc2Cl)[nH]c1=O`, the figures for the growth inhibition in test [1] and in test [2] were -11.1% and 1.19%, respectively. In test [3], the viability increase is 0.05%. The viability is 104% in test [4] and 99.1% in test [5]. In addition, the inhibition in test [6] is 0.42%. Moreover, the RAM network inhibition in test [7] was 4.49%.
